Results from ChEMBL document CHEMBL1137992, “Long hydrocarbon chain keto diols and diacids that favorably alter lipid disorders in vivo” (J Med Chem, 2004).

Columns and labels:
Assay type in all cases: functional
[1] = tested on: Rattus norvegicus; assay: Percent decrease in nonesterified fatty acids in obese Zucker rats after 1 week of treatment at a dose of 100 mg/kg/day; parameters: scale not given: the % may be the effect or the level left
Outline: (§1)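 Female Zucker fatty rats [Crl:(Zuc)-faBR], 10–12 weeks, 400–500 g, acclimated 7 days on chow. Compound or vehicle (20% EtOH/80% PEG-200) given by daily oral gavage for 2 weeks, 0–100 mg/kg/day. After a 6 h fast, blood was taken before dosing, at 1 wk and at 2 wk. Serum lipids, NEFA and insulin (ELISA) were measured; glucose by glucometer. HDL/non-HDL-C came from Superose 6 gel-filtration profiles. Values are % change from pretreatment, mean ± SEM.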

[2] = tested on: Rattus norvegicus; assay: Amount of insulin in obese Zucker rats after 2 weeks of treatment at a dose of 30 mg/kg/day
Outline: (§2)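 Female obese Zucker rats [Crl:(Zuc)-faBR], 400–500 g, given daily oral gavage in 20% EtOH/80% PEG-200 for up to 14 days. After a 6-h fast, serum was collected pretreatment and at day 7 (orbital bleed) and day 14 (cardiac puncture) and stored at -80 °C. Insulin was measured by ELISA. Values are mean ± SEM.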

[3] = tested on: Rattus norvegicus; assay: Amount of glucose in obese Zucker rats after 2 weeks of treatment at a dose of 100 mg/kg/day
Outline: (§3)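 Female Zucker fatty rats [Crl:(Zuc)-faBR], 10–12 weeks old (400–500 g), gavaged daily with vehicle (20% EtOH/80% PEG-200, 0.25% of body weight) or compound. After a 6-h fast, blood glucose was read by glucometer from tail-prick blood of unanesthetized rats before dosing and after 1 and 2 weeks. Values are mean ± SEM.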

[4] = tested on: Rattus norvegicus; assay: Amount of insulin in obese Zucker rats at pre-treatment at a dose of 3 mg/kg/day; outline: as §2
[5] = tested on: Rattus norvegicus; assay: Amount of insulin in obese Zucker rats at pre-treatment at a dose of 30 mg/kg/day; outline: as §2
[6] = tested on: Rattus norvegicus; assay: Amount of triglycerides in obese Zucker rats at pre-treatment at a dose of 0 mg/kg/day
Outline: (§4)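 Female Zucker fatty rats [Crl:(Zuc)-faBR], 10–12 weeks old (400–500 g), dosed once daily by oral gavage in 20% EtOH/80% PEG-200 for up to 14 days. After a 6-h fast, serum was taken pre-dose, at day 7 (orbital venous plexus, O2/CO2 anaesthesia) and at day 14 (cardiac puncture), stored at −80 °C, and assayed on a Hitachi 912 automatic analyzer. Mean ± SEM.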

[7] = tested on: Rattus norvegicus; assay: Amount of triglycerides in obese Zucker rats after 1 week of treatment at a dose of 10 mg/kg/day; outline: as §4
[8] = tested on: Rattus norvegicus; assay: Amount of nonesterified fatty acids in obese Zucker rats at pre-treatment at a dose of 3 mg/kg/day; outline: as §4
[9] = tested on: Rattus norvegicus; assay: Amount of HDL-cholesterol in obese Zucker rats after 1 week of treatment at a dose of 100 mg/kg/day
Outline: (§5)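 Female Zucker fatty rats [Crl:(Zuc)-faBR], 10–12 weeks old (400–500 g), dosed once daily by oral gavage in 20% EtOH/80% PEG-200 (dose volume 0.25% of body weight). Rats were fasted 6 h and bled before dosing and at day 7 (orbital plexus), and at day 14 (cardiac puncture). Serum cholesterol fractions came from Superose 6 gel-filtration lipoprotein profiles (% peak area × serum total cholesterol). Values are mean ± SEM.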

[10] = tested on: Rattus norvegicus; assay: Amount of HDL-cholesterol in obese Zucker rats after 2 weeks of treatment at a dose of 30 mg/kg/day; outline: as §5
[11] = tested on: Rattus norvegicus; assay: Amount of nonesterified fatty acids in obese Zucker rats at pre-treatment at a dose of 30 mg/kg/day; outline: as §4
[12] = tested on: Rattus norvegicus; assay: Amount of HDL-cholesterol in obese Zucker rats after 1 week of treatment at a dose of 10 mg/kg/day; outline: as §5
[13] = tested on: Rattus norvegicus; assay: Amount of HDL-cholesterol in obese Zucker rats after 2 weeks of treatment at a dose of 3 mg/kg/day; outline: as §5
[14] = tested on: Rattus norvegicus; assay: Amount of nonesterified fatty acids in obese Zucker rats at pre-treatment at a dose of 0 mg/kg/day; outline: as §4
[15] = tested on: Rattus norvegicus; assay: Amount of nonesterified fatty acids in obese Zucker rats at pre-treatment at a dose of 100 mg/kg/day; outline: as §4
[16] = tested on: Rattus norvegicus; assay: Amount of non-HDL-cholesterol in obese Zucker rats after 1 week of treatment at a dose of 0 mg/kg/day; outline: as §5
[17] = tested on: Rattus norvegicus; assay: Percent increase in HDL-cholesterol in obese Zucker rats after 2 weeks of treatment at a dose of 30 mg/kg/day; outline: as §1
[18] = tested on: Rattus norvegicus; assay: Percentage change of triglycerides in obese female Zucker rats after 2 weeks of pre-treatment at a dose of 100 mg/kg/day
Outline: (§6)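 Female Zucker fatty rats [Crl:(Zuc)-faBR], 10–12 weeks old (400–500 g), acclimated 7 days and fed rodent chow. Dosed once daily by oral gavage in 20% EtOH/80% PEG-200 (v/v), at 0.25% of body weight, for 2 weeks. Blood taken after a 6-h fast: orbital plexus before dosing and at day 7, cardiac puncture at day 14. Serum lipoprotein cholesterol measured by Superose 6 gel filtration with on-line cholesterol detection. Values are % change from pretreatment, mean ± SEM.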

[19] = tested on: Rattus norvegicus; assay: Percentage change of HDL cholesterol levels in obese female Zucker rats after 1 week of pre-treatment at a dose of 100 mg/kg/day
Outline: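 Obese female Zucker fatty rats were gavaged once daily with 30 or 100 mg/kg/day in 20% EtOH/80% PEG-200 for 2 weeks. Sera were collected after a 6 h fast, before dosing, at 1 week (orbital plexus) and at 2 weeks (cardiac puncture). HDL-C was total cholesterol multiplied by HDL area fraction from gel-filtration lipoprotein profiles. Reported as % change from pretreatment ± SEM.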

[20] = tested on: Rattus norvegicus; assay: Percentage change of non-HDL cholesterol levels in obese female Zucker rats after 1 week of pre-treatment at a dose of 100 mg/kg/day; outline: as §6
[21] = tested on: Rattus norvegicus; assay: Amount of nonesterified fatty acids in obese Zucker rats after 1 week of treatment at a dose of 0 mg/kg/day; outline: as §4
[22] = tested on: Rattus norvegicus; assay: Amount of nonesterified fatty acids in obese Zucker rats after 1 week of treatment at a dose of 30 mg/kg/day; outline: as §4
[23] = tested on: Rattus norvegicus; assay: Amount of glucose in obese Zucker rats after 1 week of treatment at a dose of 0 mg/kg/day; outline: as §3
[24] = tested on: Rattus norvegicus; assay: Amount of glucose in obese Zucker rats after 1 week of treatment at a dose of 3 mg/kg/day; outline: as §3
[25] = tested on: Rattus norvegicus; assay: Amount of insulin in obese Zucker rats after 1 week of treatment at a dose of 0 mg/kg/day; outline: as §2
[26] = tested on: Rattus norvegicus; assay: Amount of insulin in obese Zucker rats after 1 week of treatment at a dose of 3 mg/kg/day; outline: as §2
[27] = tested on: Rattus norvegicus; assay: Amount of triglycerides in obese Zucker rats at pre-treatment at a dose of 10 mg/kg/day; outline: as §4
[28] = tested on: Rattus norvegicus; assay: Amount of insulin in obese Zucker rats after 2 weeks of treatment at a dose of 0 mg/kg/day; outline: as §2
[29] = tested on: Rattus norvegicus; assay: Amount of glucose in obese Zucker rats after 2 weeks of treatment at a dose of 30 mg/kg/day; outline: as §3
[30] = tested on: Rattus norvegicus; assay: Amount of insulin in obese Zucker rats after 2 weeks of treatment at a dose of 3 mg/kg/day; outline: as §2
[31] = tested on: Rattus norvegicus; assay: Amount of non-HDL-cholesterol in obese Zucker rats after 2 weeks of treatment at a dose of 100 mg/kg/day; outline: as §5

| SMILES | Activity [1] | Activity [2] | Activity [3] | Activity [4] | Activity [5] | Activity [6] | Activity [7] | Activity [8] | Activity [9] | Activity [10] | Activity [11] | Activity [12] | Activity [13] | Activity [14] | Activity [15] | Activity [16] | Activity [17] | Change [18] | Change [19] | Change [20] | further results |
| --- | --- | --- | --- | --- | --- | --- | --- | --- | --- | --- | --- | --- | --- | --- | --- | --- | --- | --- | --- | --- | --- |
| CC(C)(CO)CCCCC(=O)CCCCC(C)(C)CO | -30% | 9.8 ng/mL | 118 mg/dL | 8.8 ng/mL | 9.3 ng/mL | 933 mg/dL | 602 mg/dL | 1.1 mg/dL | 78 mg/dL | 61 mg/dL | 1.4 mg/dL | 52 mg/dL | 39 mg/dL | 1.2 mg/dL | 1.4 mg/dL | 36 mg/dL | 42% | -29% | 111% | -23% | Activity [21]: 1.3 mg/dL; Activity [22]: 1.1 mg/dL; Activity [23]: 118 mg/dL; Activity [24]: 106 mg/dL; Activity [25]: 8.7 ng/mL; Activity [26]: 7.5 ng/mL; Activity [27]: 777 mg/dL; Activity [28]: 7.7 ng/mL; Activity [29]: 120 mg/dL; Activity [30]: 7.8 ng/mL; Activity [31]: 32 mg/dL |
| CC(C)(CCCCC(=O)CCCCC(C)(C)C(=O)O)C(=O)O | -33% | 8.5 ng/mL | 122 mg/dL | 10.4 ng/mL | 7.7 ng/mL | 130 mg/dL | 692 mg/dL | 1.5 mg/dL | 66 mg/dL | 50 mg/dL | 1.4 mg/dL | 47 mg/dL | 33 mg/dL | 1.5 mg/dL | 1.2 mg/dL | 43 mg/dL | 47% | -69% | 54% | -62% | Activity [21]: 1.5 mg/dL; Activity [22]: 1 mg/dL; Activity [23]: 124 mg/dL; Activity [24]: 99 mg/dL; Activity [25]: 8.4 ng/mL; Activity [26]: 10.7 ng/mL; Activity [27]: 1143 mg/dL; Activity [28]: 0.058 ng/mL; Activity [29]: 118 mg/dL; Activity [30]: 8.6 ng/mL; Activity [31]: 22 mg/dL |
| CC(C)(CCCCCC(=O)CCCCCC(C)(C)C(=O)O)C(=O)O | -30% | 7.7 ng/mL | 105 mg/dL | 8.6 ng/mL | 9.8 ng/mL | 950 mg/dL | 553 mg/dL | 1.3 mg/dL | 100 mg/dL | 208 mg/dL | 1.3 mg/dL | 136 mg/dL | 77 mg/dL | 1.3 mg/dL | 1.4 mg/dL | 29 mg/dL | 235% | -94% | 72% | -98% | Activity [21]: 1.3 mg/dL; Activity [22]: 0.88 mg/dL; Activity [23]: 123 mg/dL; Activity [24]: 117 mg/dL; Activity [25]: 10.1 ng/mL; Activity [26]: 10 ng/mL; Activity [27]: 863 mg/dL; Activity [28]: 8.1 ng/mL; Activity [29]: 130 mg/dL; Activity [30]: 7.3 ng/mL; Activity [31]: 3 mg/dL |
